Changes are numbered by the printed parent chain.
How the values were obtained:
Test in all cases: inside-out patch clamp, block of cGMP-activated current, Hill fit
Type in all cases: cell-based
CNGA1 [1] = target: T1, CNGA1 (Bos taurus, UniProt Q00194, R342Y)
T1 sequence (Q00194 1-690 R342Y): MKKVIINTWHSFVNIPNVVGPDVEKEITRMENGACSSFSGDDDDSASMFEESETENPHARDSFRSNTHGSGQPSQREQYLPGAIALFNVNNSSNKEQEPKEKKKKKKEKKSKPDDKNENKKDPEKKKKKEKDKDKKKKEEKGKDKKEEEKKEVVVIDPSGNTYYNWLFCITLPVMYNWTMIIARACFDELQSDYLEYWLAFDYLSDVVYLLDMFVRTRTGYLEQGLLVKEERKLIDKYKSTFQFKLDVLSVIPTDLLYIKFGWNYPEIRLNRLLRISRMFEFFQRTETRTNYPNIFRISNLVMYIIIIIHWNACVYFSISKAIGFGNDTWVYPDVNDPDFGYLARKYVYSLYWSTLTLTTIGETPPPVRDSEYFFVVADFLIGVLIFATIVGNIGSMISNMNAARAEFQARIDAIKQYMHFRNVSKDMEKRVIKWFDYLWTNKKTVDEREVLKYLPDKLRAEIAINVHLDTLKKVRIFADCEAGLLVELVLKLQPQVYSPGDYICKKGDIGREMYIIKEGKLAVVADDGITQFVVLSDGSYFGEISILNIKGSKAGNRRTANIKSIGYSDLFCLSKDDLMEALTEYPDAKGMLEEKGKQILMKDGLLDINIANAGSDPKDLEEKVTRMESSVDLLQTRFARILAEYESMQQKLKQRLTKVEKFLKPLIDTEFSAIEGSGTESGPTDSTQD

CNGA2 = target: T2, CNGA2 (Rattus norvegicus, UniProt Q00195)
T2 sequence (Q00195 1-664): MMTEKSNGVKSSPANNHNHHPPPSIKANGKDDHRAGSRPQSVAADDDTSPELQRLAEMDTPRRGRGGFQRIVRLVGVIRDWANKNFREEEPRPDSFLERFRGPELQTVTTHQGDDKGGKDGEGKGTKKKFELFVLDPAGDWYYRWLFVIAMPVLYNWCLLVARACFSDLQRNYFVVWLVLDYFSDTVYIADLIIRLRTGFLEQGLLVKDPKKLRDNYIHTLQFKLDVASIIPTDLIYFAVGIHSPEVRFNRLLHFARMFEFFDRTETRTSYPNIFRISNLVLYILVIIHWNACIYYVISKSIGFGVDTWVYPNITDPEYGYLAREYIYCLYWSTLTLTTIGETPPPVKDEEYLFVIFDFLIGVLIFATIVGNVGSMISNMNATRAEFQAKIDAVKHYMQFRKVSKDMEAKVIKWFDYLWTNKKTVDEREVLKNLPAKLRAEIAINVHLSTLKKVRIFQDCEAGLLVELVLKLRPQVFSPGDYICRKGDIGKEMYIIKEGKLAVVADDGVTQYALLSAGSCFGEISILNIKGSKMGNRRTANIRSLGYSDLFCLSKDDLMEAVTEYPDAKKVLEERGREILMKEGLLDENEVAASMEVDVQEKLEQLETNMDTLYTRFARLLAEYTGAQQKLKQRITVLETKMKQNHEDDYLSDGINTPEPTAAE
Method in brief: (§1)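 Channels expressed in Xenopus oocytes 2–10 d after cRNA injection; inside-out patches, room temperature. […] Blocker applied at 0 mV with 20-ms steps to +20 mV every 5 s. Currents were cGMP-free subtracted. Hill fit, SEM, n = 5–7 patches.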

CNGA1 [2] = target: T3, CNGA1 (Bos taurus, UniProt Q00194)
T3 sequence (Q00194 1-690): T1 sequence (Q00194 1-690 R342Y) with Y342R
Method in brief: as §1

CNGA1 [3] = target: T4, CNGA1 (Bos taurus, UniProt Q00194, R342D)
T4 sequence (Q00194 1-690 R342D): T1 sequence (Q00194 1-690 R342Y) with Y342D

- IC50 (CNGA1 [1]): 91 ± 0.1 nM
- IC50 (CNGA2): 2400 ± 290 nM
- IC50 (CNGA1 [2]): 189 ± 4.19 nM
- IC50 (CNGA1 [3]): 123 ± 0.2 nM
Compound: Cc1cc(N)c2ccccc2[n+]1CCCCCCCCCC[n+]1c(C)cc(N)c2ccccc21 [dequalinium]

— paper PMC1389615 (The Journal of General Physiology, 2004)
